Data on 19 molecules can be found in ChEMBL document CHEMBL1770125, “Amodiaquine analogues containing NO-donor substructures: synthesis and their preliminary evaluation as potential tools in the treatment of cerebral malaria” (Eur J Med Chem, 2011).

pEC50, pIC50: −log10 of the molar value. The source made the active and inactive calls. No cut-off for these calls is given here.

Experiment [1] relates to Plasmodium falciparum. Nature of the experiment: Antiplasmodial activity against chloroquine-sensitive Plasmodium falciparum D10 assessed as inhibition of parasite LDH activity after 72 hrs by spectrophotometry. The settings on record: D10, 72 h. It is filed as functional, organism-based. A digest of the protocol: (§1)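 Asynchronous cultures (1-1.5% parasitemia, 1% final haematocrit) in human A+ RBCs were grown in RPMI 1640 with 1% AlbuMax, hypoxanthine, HEPES and glutamine, at 37 °C under 1% O₂/5% CO₂. IC50 is the mean±SD of ≥3 experiments.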

Experiment [2] has as its system Plasmodium falciparum. In words: Antiplasmodial activity against chloroquine-resistant Plasmodium falciparum W2 assessed as inhibition of parasite LDH activity after 72 hrs by spectrophotometry. It is filed as functional, organism-based. The settings on record: W2, 72 h. A digest of the protocol:
as §1

For experiment [3], the species on record is Rattus norvegicus. Nature of the experiment: Vasodilatory activity in pre-contracted Wistar rat aortic rings. The class given is functional, Aorta. The settings on record: for pEC50: Rattus norvegicus, Aorta, read-out: EC50. A digest of the protocol: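 Aortic strips, endothelium removed, from male Wistar rats (180-200 g) were held in Krebs-bicarbonate at 37 °C, pH 7.4, gassed with 95% O₂/5% CO₂. After 90 min equilibration they were contracted with 1 μM phenylephrine. Cumulative concentration-response curves were run at plateau, with isometric recording. EC50 is the mean of ≥5 determinations.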

Experiment [4] is filed under the species Rattus norvegicus. Nature of the experiment: Vasodilatory activity in pre-contracted Wistar rat aortic rings in presence of 1 uM ODQ. The settings on record: for pEC50: Rattus norvegicus, Aorta, read-out: EC50. The class given is functional, Aorta. A digest of the protocol: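 Endothelium-denuded aortic strips from male Wistar rats (180-200 g) were kept in Krebs-bicarbonate at 37 °C, pH 7.4. ODQ at 1 μM was added 5 min before contraction with 1 μM phenylephrine. Cumulative relaxation curves were recorded isometrically. EC50 is the mean of ≥5 determinations.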

The test system of experiment [5] is Plasmodium berghei. In words: Antiplasmodial activity against Plasmodium berghei ANKA infected in C57BL/6 mouse assessed as reduction in parasitemia at 1 mg, ip daily for 5 days measured after 72 hrs relative to control. It is filed as functional, organism-based.
The subject of experiment [6] is Plasmodium berghei. In words: Antiplasmodial activity against Plasmodium berghei ANKA infected in C57BL/6 mouse assessed as mouse survival 1.15 mg, ip daily for 5 days relative to control. It is filed as functional, organism-based. An outline of the steps:
(§2)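 C57BL/6 mice aged 6-8 weeks were infected ip with 1x10⁶ PbA-GFP parasitized red blood cells. Parasitemia, motor behaviour, rectal temperature and weight were checked from day 5. Treatment began at late-stage CM, defined by neurological signs (ataxia, paralysis, poor righting, seizures, roll-over, coma). Doses were 100 μL ip daily for 5 days: 1.4 mg in 20% DMSO/20% PEG400/60% saline, 1.15 mg in saline.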

Experiment [7] has as its system Plasmodium berghei. In words: Antiplasmodial activity against Plasmodium berghei ANKA infected in C57BL/6 mouse assessed as reduction in parasitemia at 1.15 mg, ip daily for 5 days measured after 72 hrs relative to control. The class given is functional, organism-based. A digest of the protocol: as §2
Experiment [8] concerns Plasmodium berghei. Nature of the experiment: Antiplasmodial activity against Plasmodium berghei ANKA infected in C57BL/6 mouse assessed as reduction in parasitemia at 1.15 mg, ip daily for 5 days measured upto 24 hrs relative to control. The class given is functional, organism-based. A digest of the protocol:
as §2

In experiment [9] the test system is Plasmodium berghei. In words: Antiplasmodial activity against Plasmodium berghei ANKA infected in C57BL/6 mouse assessed as reduction in parasitemia at 1 mg, ip daily for 5 days measured upto 24 hrs relative to control. It is filed as functional. Also noted: scale not given: the % may be the effect or the level left.
The subject of experiment [10] is Plasmodium berghei. In words: Antiplasmodial activity against Plasmodium berghei ANKA infected in C57BL/6 mouse assessed as mouse survival at 1.4 mg, ip daily for 5 days relative to control. It is filed as functional. An outline of the steps:
as §2

In experiment [11] the test system is Plasmodium berghei. In words: Antiplasmodial activity against Plasmodium berghei ANKA infected in C57BL/6 mouse assessed as reduction in parasitemia at 1.4 mg, ip daily for 5 days measured after 72 hrs relative to control. It is filed as functional, organism-based. An outline of the steps: as §2
In experiment [12] the test system is Plasmodium berghei. In words: Antiplasmodial activity against Plasmodium berghei ANKA infected in C57BL/6 mouse assessed as mouse survival at 1 mg, ip daily for 5 days relative to control. It is filed as functional.
Experiment [13] concerns Plasmodium berghei. In words: Antiplasmodial activity against Plasmodium berghei ANKA infected in C57BL/6 mouse assessed as reduction in parasitemia at 1.4 mg, ip daily for 5 days measured upto 24 hrs relative to control. Also noted: scale not given: the % may be the effect or the level left. It is filed as functional. An outline of the steps: as §2

By pIC50 is commonly meant the negative decadic logarithm of the IC50, by convention in mol/L. Turning to `CCNCCCCC(CO[N+](=O)[O-])O[N+](=O)[O-]` (stereo not given), the pIC50 in the experiment on Plasmodium falciparum [1] and with Plasmodium falciparum [2] was less than 5.30 in each case.
As usually defined, the pEC50 is the EC50 on a negative log10 scale, so that one unit is a factor of ten. Turning to `CN(C)CCCOc1no[n+]([O-])c1S(=O)(=O)c1ccccc1`, the pEC50 in the experiment listed under Rattus norvegicus [3] is 4.84; in the experiment filed under Rattus norvegicus [4] it was less than 5.00. In addition, the negative-log IC50 (pIC50) in the experiment with Plasmodium falciparum [1] and in the experiment on Plasmodium falciparum [2] was less than 5.30 each time.
Consider `CCN(CCCO[N+](=O)[O-])Cc1cc(Nc2ccnc3cc(Cl)ccc23)ccc1O`, for which the negative-log EC50 (pEC50) was 6.35 in the experiment listed under Rattus norvegicus [3] and 5.48 in the experiment filed under Rattus norvegicus [4]. In addition, the pIC50 with Plasmodium falciparum [1] is 7.57; in the experiment with Plasmodium falciparum [2], 7.51.
Taken in the same sequence, the figures for `O=[N+]([O-])OCC1CCN(Cc2cc(Nc3ccnc4cc(Cl)ccc34)ccc2O)CC1` were 7.00, less than 4.52, 7.72 and 7.55.
On the same counts, the results for `O=[N+]([O-])OCCCNCc1cc(Nc2ccnc3cc(Cl)ccc23)ccc1O` are 6.38, 4.96, 7.57 and 7.21.
Taken in the same sequence, the figures for `CCN(CCCCCCO[N+](=O)[O-])Cc1cc(Nc2ccnc3cc(Cl)ccc23)ccc1O` were 6.35, less than 4.52, 7.51 and 7.55.
Turning to `O=[N+]([O-])OCCN1CCNCC1`, the pIC50 in the experiment with Plasmodium falciparum [1] and in the experiment on Plasmodium falciparum [2] was less than 5.30 in each case.
Take `CCNCCCCCCO[N+](=O)[O-]`: the negative logarithm of the IC50 (pIC50) in the experiment with Plasmodium falciparum [1] and with Plasmodium falciparum [2] was less than 5.30 each time.
Take `O=[N+]([O-])OCC1CCNCC1`: the negative-log IC50 (pIC50) in the experiment with Plasmodium falciparum [1] and in the experiment on Plasmodium falciparum [2] was less than 5.30 throughout.
On to `O=[N+]([O-])OCCN1CCN(Cc2cc(Nc3ccnc4cc(Cl)ccc34)ccc2O)CC1`, for which the negative logarithm of the EC50 (pEC50) in the experiment listed under Rattus norvegicus [3] was 6.92; in the experiment listed under Rattus norvegicus [4], 5.19. Besides, the results for the pIC50 in the experiment on Plasmodium falciparum [1] and with Plasmodium falciparum [2] were 7.26 and 6.86, respectively.
Taken in the same sequence, the figures for `CCN(CCOc1no[n+]([O-])c1-c1ccccc1)Cc1cc(Nc2ccnc3cc(Cl)ccc23)ccc1O` were 5.92, less than 5.00, 7.64 and 7.62.
On the same counts, the results for `O=[N+]([O-])OCCC1CCN(Cc2cc(Nc3ccnc4cc(Cl)ccc34)ccc2O)CC1` are 7.00, less than 4.52, 7.72 and 7.60.
For `CCN(CCCCC(CO[N+](=O)[O-])O[N+](=O)[O-])Cc1cc(Nc2ccnc3cc(Cl)ccc23)ccc1O` (stereo not given), the negative-log EC50 (pEC50) in the experiment filed under Rattus norvegicus [3] is 6.66; in the experiment filed under Rattus norvegicus [4], less than 4.52. The outcome in the experiment on Plasmodium berghei [5] and with Plasmodium berghei [7] was Active. Besides, the Survival result with Plasmodium berghei [6] is “inactive”. Moreover, the pIC50 with Plasmodium falciparum [1] was 7.42; with Plasmodium falciparum [2], 7.68. Besides, the result with Plasmodium berghei [8] was inactive.
Regarding `CCN(CCOc1no[n+]([O-])c1S(=O)(=O)c1ccccc1)Cc1cc(Nc2ccnc3cc(Cl)ccc23)ccc1O.Cl.Cl.Cl`, the pEC50 was 7.77 in the experiment filed under Rattus norvegicus [3] and 6.00 in the experiment filed under Rattus norvegicus [4]. Besides, the result in the experiment with Plasmodium berghei [5], in the experiment with Plasmodium berghei [7] and with Plasmodium berghei [11] was Active. The pIC50 in the experiment on Plasmodium falciparum [1] was 7.34; in the experiment with Plasmodium falciparum [2], 6.82. The Activity with Plasmodium berghei [9] was 72%; with Plasmodium berghei [13], 76%. In addition, the Survival with Plasmodium berghei [10] was 23%; in the experiment on Plasmodium berghei [12], 8%.
Take `O=[N+]([O-])OCCCN1CCNCC1`: the pIC50 with Plasmodium falciparum [1] and in the experiment on Plasmodium falciparum [2] was less than 5.30 in each case.
Consider `CCN(CC)Cc1cc(Nc2ccnc3cc(Cl)ccc23)ccc1O.Cl`, for which the EC50 entry in the experiment filed under Rattus norvegicus [3] and in the experiment filed under Rattus norvegicus [4] was “Not Active” in each case. In the experiment on Plasmodium berghei [5], the outcome was Active. The results for the pIC50 in the experiment on Plasmodium falciparum [1] and in the experiment with Plasmodium falciparum [2] were 7.92 and 7.80, respectively.
With `O=[N+]([O-])OCCCN1CCN(Cc2cc(Nc3ccnc4cc(Cl)ccc34)ccc2O)CC1`, the pEC50 in the experiment listed under Rattus norvegicus [3] was 7.10; in the experiment listed under Rattus norvegicus [4], 5.44. For the same molecule, the pIC50 with Plasmodium falciparum [1] is 7.74; with Plasmodium falciparum [2] it was 7.47.
On to `CN(C)CCCOc1no[n+]([O-])c1-c1ccccc1`, for which the pEC50 in the experiment filed under Rattus norvegicus [3] is 7.52. The pIC50 was less than 5.30 in the experiment with Plasmodium falciparum [1] and 5.31 in the experiment with Plasmodium falciparum [2].
As to `O=[N+]([O-])OCCC1CCNCC1`, the pIC50 in the experiment with Plasmodium falciparum [1] and in the experiment on Plasmodium falciparum [2] was less than 5.30 each time.
